Experimental data collected from several papers.
Each line is one published result; the experiments were not run side by side.
Target: Serine/threonine-protein kinase ULK3 (ULK3, Homo sapiens, UniProt Q6PHR2)
Sequence (Q6PHR2 1-472, as in one of the studies): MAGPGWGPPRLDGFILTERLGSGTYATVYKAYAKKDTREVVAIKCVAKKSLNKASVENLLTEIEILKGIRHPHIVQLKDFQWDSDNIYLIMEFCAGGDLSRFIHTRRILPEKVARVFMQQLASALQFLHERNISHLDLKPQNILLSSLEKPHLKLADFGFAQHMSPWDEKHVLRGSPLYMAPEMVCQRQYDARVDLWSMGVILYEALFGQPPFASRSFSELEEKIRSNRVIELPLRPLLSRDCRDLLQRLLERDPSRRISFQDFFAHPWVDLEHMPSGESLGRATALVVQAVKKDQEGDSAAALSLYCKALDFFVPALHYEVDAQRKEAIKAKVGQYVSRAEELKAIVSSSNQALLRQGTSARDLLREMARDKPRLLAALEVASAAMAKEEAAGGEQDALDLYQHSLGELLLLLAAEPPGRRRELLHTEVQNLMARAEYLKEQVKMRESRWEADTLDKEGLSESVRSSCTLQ

Compound | read-out | action | method | tested at | endpoint | result
COc1cc2c(N3CCN(C(=O)Nc4ccc(OC(C)C)cc4)CC3)ncnc2cc1OCCCN1CCCCC1 | cell-free assay |  |  | 0.5 µM | remaining signal | 101%
c1ccc(N2CCN(Cc3nc4ccccc4[nH]3)CC2)nc1 | binding |  | competition with immobilised ligand | 1 µM | remaining binding | 100%
Nc1ncnc2occ(-c3ccc(NC(=O)Nc4cc(C(F)(F)F)ccc4F)cc3)c12 | cell-free assay | inhibitor |  | 20 µM | remaining signal | 0.6%
CC(C)(O)[C@H]1CC[C@H](Nc2ccc3ncc(-c4cccc(C(F)(F)F)c4)n3n2)CC1 | enzyme activity | inhibitor |  | 1 µM | remaining activity | 86.2%
Cc1cnc(NC2CCOCC2)nc1-n1cnc(C(=O)NC(CN)c2cc(F)cc(Cl)c2)c1 (centres unmarked) | enzyme activity | inhibitor | radiometric | 1 µM | remaining activity | 91%
Cc1cc(NC(=O)c2cccc(S(F)(F)(F)(F)F)c2)cc(-n2ccn3nc(-c4cccnc4)cc23)c1 | cell-free assay |  | competition with immobilised ligand | 1 µM | remaining binding | 75.2%
O=C(Nc1cnn(-c2csc(C(=O)NC3COC3)c2)c1)Nc1ccccc1Cl | enzyme activity | inhibitor |  | 5 µM | remaining activity | 111%
Cc1ccc(C(=O)Nc2ccc(CN3CCN(C)CC3)c(C(F)(F)F)c2)cc1C#Cc1cnc2cccnn12 | enzyme activity | inhibitor |  | 23.5 nM | remaining activity | 61%
COc1cc2ncnc(Nc3ccc(F)c(Cl)c3)c2cc1OCCCN1CCOCC1 | cell-free assay |  |  | 0.5 µM | remaining signal | 108%
C[C@@H](c1cccc(C#N)c1)n1cc(Cl)cc(C(N)=O)c1=N | cell-free assay |  | competition with immobilised ligand | 1 µM | remaining binding | 75%
O=C1Nc2ccc(Cl)cc2C1=Cc1cc(Cl)c(O)c(Cl)c1 | cell-free assay |  |  | 0.5 µM | remaining signal | 92.2%
COc1cccc2c(NCc3ccccc3)nc(-n3c(N)nc4ccccc43)nc12 | target engagement in cells | inhibitor | chemoproteomics | 20 mM | inhibition | -11.6%
Nc1cnc(N2CCc3cc(S(=O)(=O)Nc4c(F)cc(Cl)cc4F)cc(N4CCCC4=O)c32)nc1 | cell-free assay |  | competition with immobilised ligand | 1 µM | remaining binding | 100%
COc1cc2c(Nc3ccc(Br)cc3F)ncnc2cc1OCC1CCN(C)CC1 | cell-free assay |  |  | 0.5 µM | remaining signal | 105%
